Data as given in ChEMBL document CHEMBL1155063 (Bioorg Med Chem, 2008).
The source made the active and inactive calls. No cut-off for these calls is given here.

Columns and labels:
[1] = Cytotoxicity against human H1299 cells at 100 uM after 48 hrs by MTT assay realtive to control; format: functional; conditions: NCI-H1299, 48 h
Summary of the method: (§1)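 H1299 non-small-cell lung cells were kept in RPMI 1640 with 10% FBS and penicillin/streptomycin at 37 °C under 5% CO2. About 2 × 10^3 cells per well were pre-incubated for 24 h. Compound was added from freshly made DMSO solution diluted in complete medium and left for 48 h. MTT was then added for 4 h at 37 °C, followed by 20% SDS/50% DMF lysis buffer for 16 h at 37 °C, and absorbance read at 550 nm.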

[2] = Cytotoxicity against human H1299 cells at 10 uM after 48 hrs by MTT assay realtive to control; format: functional; conditions: NCI-H1299, 48 h; summary of the method: as §1
[3] = molecular target: T1, Telomerase reverse transcriptase (Homo sapiens, UniProt O14746); assay: Effect on human TERT expressed in BJ1 cells at 100 uM after 24 hrs by SEAP assay relative to control; conditions: BJ
[4] = molecular target: T1, Telomerase reverse transcriptase; assay: Inhibition of telomerase in human H1299 cells at 1 to 20 uM by TRAP assay; format: cell-based
Summary of the method: (§2)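 Modified TRAP assay using 2 µg total lysate from H1299 lung cancer cells as the telomerase source. Compounds were tested at 1, 5, 10 and 20 µM. Products were resolved on 10% polyacrylamide gels and stained with SYBR Green. A Taq-polymerase internal control was included, along with positive and negative controls.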

[5] = Cytotoxicity against human TERT immortalized BJ1 cells at 10 uM after 48 hrs by MTT assay relative to control; format: cell-based, BJ
Summary of the method: (§3)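 hTERT-immortalized BJ1 fibroblasts were grown in DMEM with 10% FCS, 1 mM pyruvate and 4 mM […]. Cells (about 2 × 10^3 per well) were seeded and held 24 h at 37 °C. Compounds were freshly dissolved in DMSO, diluted into medium and left on the cells 48 h. MTT was added for 4 h, then SDS/DMF lysis buffer for 16 h. Absorbance was read at 550 nm and expressed relative to untreated cells (100%).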

[6] = Cell viability of human H1299 cells at 1 uM after 48 hrs by MTT assay relative to control; conditions: NCI-H1299, 48 h
[7] = molecular target: T1, Telomerase reverse transcriptase; assay: Effect on human TERT expressed in H1299 cells at 1 uM after 24 hrs by SEAP assay relative to control
[8] = molecular target: T1, Telomerase reverse transcriptase; assay: Effect on human TERT expressed in BJ1 cells at 10 uM after 24 hrs by SEAP assay relative to control; conditions: BJ
[9] = molecular target: T1, Telomerase reverse transcriptase; assay: Effect on human TERT expressed in H1299 cells at 100 uM after 24 hrs by SEAP assay relative to control
[10] = Cytotoxicity against human TERT immortalized BJ1 cells at 1 uM after 48 hrs by MTT assay relative to control; format: cell-based, BJ; summary of the method: as §3
[11] = molecular target: T1, Telomerase reverse transcriptase; assay: Effect on human TERT expressed in H1299 cells at 10 uM after 24 hrs by SEAP assay relative to control
[12] = Cytotoxicity against human TERT immortalized BJ1 cells at 100 uM after 48 hrs by MTT assay relative to control; format: cell-based, BJ; summary of the method: as §3
[13] = molecular target: T1, Telomerase reverse transcriptase; assay: Effect on human TERT expressed in BJ1 cells at 1 uM after 24 hrs by SEAP assay realtive to control; conditions: BJ
[14] = molecular target: T1, Telomerase reverse transcriptase; assay: Inhibition of G-quadruplex-induced human TERT in H1299 cells by TRAP assay; format: cell-based; summary of the method: as §2

T1 sequence (O14746 whole entry): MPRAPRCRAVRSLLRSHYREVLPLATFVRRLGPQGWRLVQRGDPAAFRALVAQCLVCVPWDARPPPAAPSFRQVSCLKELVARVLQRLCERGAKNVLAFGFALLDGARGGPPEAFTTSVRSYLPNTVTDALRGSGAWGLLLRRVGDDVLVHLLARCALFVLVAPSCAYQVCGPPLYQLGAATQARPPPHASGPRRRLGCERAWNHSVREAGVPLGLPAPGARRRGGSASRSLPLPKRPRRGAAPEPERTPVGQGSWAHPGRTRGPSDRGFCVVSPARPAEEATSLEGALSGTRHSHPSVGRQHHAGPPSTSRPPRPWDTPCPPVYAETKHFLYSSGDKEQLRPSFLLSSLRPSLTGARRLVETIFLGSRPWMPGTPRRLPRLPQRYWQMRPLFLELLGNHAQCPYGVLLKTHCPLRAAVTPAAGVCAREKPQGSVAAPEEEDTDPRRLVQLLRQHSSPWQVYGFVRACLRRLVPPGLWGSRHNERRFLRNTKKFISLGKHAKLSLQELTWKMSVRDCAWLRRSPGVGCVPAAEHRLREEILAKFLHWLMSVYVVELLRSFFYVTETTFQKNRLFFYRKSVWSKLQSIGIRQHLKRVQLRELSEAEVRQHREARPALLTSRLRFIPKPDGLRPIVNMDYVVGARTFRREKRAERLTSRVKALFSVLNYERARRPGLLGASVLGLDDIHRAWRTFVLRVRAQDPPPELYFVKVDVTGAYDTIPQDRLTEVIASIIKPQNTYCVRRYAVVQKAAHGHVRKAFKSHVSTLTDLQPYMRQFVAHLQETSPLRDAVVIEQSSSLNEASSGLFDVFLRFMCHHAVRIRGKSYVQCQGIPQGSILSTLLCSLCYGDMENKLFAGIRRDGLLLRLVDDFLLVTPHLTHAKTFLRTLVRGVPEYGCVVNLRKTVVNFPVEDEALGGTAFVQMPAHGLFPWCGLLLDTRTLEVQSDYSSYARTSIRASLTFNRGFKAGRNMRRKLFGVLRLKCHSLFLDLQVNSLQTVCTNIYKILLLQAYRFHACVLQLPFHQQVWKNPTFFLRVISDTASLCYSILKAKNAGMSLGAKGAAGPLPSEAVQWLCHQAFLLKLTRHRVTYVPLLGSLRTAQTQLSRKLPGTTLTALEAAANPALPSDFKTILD

SMILES	viability at 100 µM [1] [%]	viability at 10 µM [2] [%]	residual activity [3] [%]	Activity [4]	viability at 48 h, 10 µM [5] [%]	cell viability at 1 µM [6] [%]	residual activity [7] [%]	residual activity [8] [%]	residual activity [9] [%]	viability at 48 h, 1 µM [10] [%]	residual activity [11] [%]	viability at 48 h, 100 µM [12] [%]	residual activity [13] [%]	IC50 [14] [µM]
O=C(CCN1CCNCC1)Nc1ccc2c(c1)C(=O)c1cc(NC(=O)CCN3CCNCC3)ccc1C2=O	102	94	131	Active	100	97	75	118	71	96	71	88		
CCNCCC(=O)Nc1ccc2c(c1)C(=O)c1cc(NC(=O)CCNCC)ccc1C2=O	34	59	97	Active	73	86	68		22	82	33	42		
O=C(CCc1ccccc1)Nc1ccc2c(c1)C(=O)c1cc(NC(=O)CCc3ccccc3)ccc1C2=O	76	94	43		44	102	89	92	61	89	79	44	74	
CCCCNCCC(=O)Nc1ccc2c(c1)C(=O)c1cc(NC(=O)CCNCCCC)ccc1C2=O	14	52	111		70	82	56	95	22	80	33	40	88	
CCCCNCC(=O)Nc1ccc2c(c1)C(=O)c1cc(NC(=O)CNCCCC)ccc1C2=O	15	17	80		41	91	77	24	20	103	26	43	27	
O=C(Cc1ccccc1)Nc1ccc2c(c1)C(=O)c1cc(NC(=O)Cc3ccccc3)ccc1C2=O	75	96	40		80	106	97	79	80	93	91	86	85	
CN(C)CCC(=O)Nc1ccc2c(c1)C(=O)c1cc(NC(=O)CCN(C)C)ccc1C2=O	1	53	38	Active	30	1	5	61	1	94	13	22	86	
O=C(CCN1CCCCC1)Nc1ccc2c(c1)C(=O)c1cc(NC(=O)CCN3CCCCC3)ccc1C2=O	18	44		Active	54	87	55		25	92	33	41		8.4
CC(C)CNCC(=O)Nc1ccc2c(c1)C(=O)c1cc(NC(=O)CNCC(C)C)ccc1C2=O	11	39	40		37	108	73	44	26	107	38	39	83	
CCCNCCC(=O)Nc1ccc2c(c1)C(=O)c1cc(NC(=O)CCNCCC)ccc1C2=O	13	50		Active	65	80	52	133	13	75	22	38		
